Active and inactive are the calls of the source. The rule behind the calls is not given here.
Experiments:
[1] = tested on: MGC-803; test: Induction of DNA damage in human MGC-803 cells assessed as increase in phosphorylated H2AX protein level at Ser139 residue at 25 to 50 uM incubated for 24 hrs by Western blot analysis; type: functional, cell-based; conditions: dose 25-50 µM
Summary of the method: (§1)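 MGC-803 cells treated 25 or 50 μM for 24 h, lysed in ice-cold 1% SDS/Tris-HCl pH 7.5 buffer with EDTA, NaCl and protease inhibitors, spun 12,000g 18 min. Protein quantified by BCA; 40–50 μg resolved on 10% SDS-PAGE, transferred to PVDF, milk-blocked 2 h, primary antibody overnight, HRP secondary 1 h at RT. ECL detection with densitometry.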

[2] = tested on: MGC-803; test: Induction of ferroptosis in human MGC-803 cells assessed as reduction of GPX4 protein expression level at 25 to 50 uM incubated for 24 hrs by Western blot analysis; type: functional, cell-based; conditions: dose 25-50 µM; summary of the method: as §1
[3] = tested on: MGC-803; test: Induction of cell cycle arrest in human MGC-803 cells assessed as accumulation of cells at G0/G1 phase at 25 uM incubated for 24 hrs by PI staining based flow cytometry (Rvb=59.09%); type: functional
[4] = tested on: MGC-803; test: Induction of ferroptosis in human MGC-803 cells assessed as reduction in mitochondrial cristae at 5 uM incubated for 24 hrs by TEM analysis; type: functional, cell-based
Summary of the method: (§2)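 Cell samples prefixed in 3% glutaraldehyde, postfixed in 1% osmium tetroxide, dehydrated through graded acetone (30–100%), embedded in Epon812, cut into 60–90 nm ultrathin sections on copper grids, stained with uranyl acetate 10–15 min and lead citrate 1–2 min at room temperature, examined by TEM.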

[5] = tested on: MGC-803; test: Induction of cell cycle arrest in human MGC-803 cells assessed as accumulation of cells at G2/M phase at 25 uM incubated for 24 hrs by PI staining based flow cytometry (Rvb=12.91%); type: functional
[6] = tested on: MGC-803; test: Induction of cell cycle arrest at S phase in human MGC-803 cells assessed as decrease in cyclin E1 protein expression level at 25 to 50 uM incubated for 24 hrs by Western blot analysis; type: functional, cell-based; conditions: dose 25-50 µM; summary of the method: as §1
[7] = tested on: calf thymus DNA (Bos taurus); test: Competitive binding affinity to calf thymus DNA in presence of propidium iodide by fluorescence intercalator displacement assay
[8] = Metabolic stability in male CD-1 mouse liver microsomes assessed as half life at 2 uM incubated for 60 min in the presence of NADPH by LC-MS/MS analysis; type: ADME, Microsome
Summary of the method: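 Male CD-1 mouse liver microsomes at 0.5 mg/mL final in 100 mM phosphate buffer, pH 7.4. Mixture was preincubated with 1 mM NADPH (PBS only for the negative control) for 10 min at 37°C. Reaction was started with test compound at 2 µM final. Aliquots were taken at 0.5, 15, 30, 45 and 60 min into cold methanol with internal standard, centrifuged, and the supernatant analysed by LC-MS/MS.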

[9] = tested on: MGC-803; test: Antitumor activity against human MGC-803 cells xenografted in nude mouse assessed as tumor inhibition ratio at 12 mg/kg, ip administered once every two days for 21 days relative to control; type: functional; conditions: MGC-803, 504 h, time 21 day
Summary of the method: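 1×10^6 tumor cells injected s.c. into the right flank of nude mice. At mean tumor volume 60–80 mm³, animals randomized to vehicle or treatment groups (n = 6). Compound in 5% v/v DMSO/saline given i.p. every 2 days. Tumor size and weight recorded; volume = lw²/2 from length and width. Body weight tracked as the systemic toxicity index.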

[10] = tested on: MGC-803; test: Antiproliferative activity against human MGC-803 cells incubated for 48 hrs by MTT assay; type: functional, cell-based; conditions: MGC-803, 48 h
Summary of the method: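 Cells kept as monolayers in DMEM with 10% FBS, streptomycin and penicillin, 37°C, 5% CO₂. Exponentially growing cells seeded in 96-well plates, exposed 48 h, then MTT (10 mg/mL stock) for 4 h at 37°C. Medium removed, formazan dissolved in DMSO, OD read at 490 nm. Five wells per condition; each cell line run three times.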

[11] = tested on: MGC-803; test: Induction of cell cycle arrest at S phase in human MGC-803 cells assessed as increase in P21 protein expression level at 25 to 50 uM incubated for 24 hrs by Western blot analysis; type: functional, cell-based; conditions: dose 25-50 µM; summary of the method: as §1
[12] = tested on: MGC-803; test: Induction of cell cycle arrest in human MGC-803 cells assessed as accumulation of cells at S phase at 100 uM incubated for 24 hrs by PI staining based flow cytometry (Rvb=28.00%); type: functional
[13] = tested on: MGC-803; test: Induction of ferroptosis in human MGC-803 cells assessed as appearance of ruptured mitochondria at 5 uM incubated for 24 hrs by TEM analysis; type: functional, cell-based; summary of the method: as §2
[14] = tested on: MGC-803; test: Induction of DNA damage in human MGC-803 cells assessed as appearance of long DNA tails at 25 to 100 uM incubated for 24 hrs by comet assay; type: functional, cell-based; conditions: dose 25-100 µM
Summary of the method: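 MGC-803 cells exposed 25, 50 or 100 μM for 24 h, mixed 1:8 with low-melt agarose on comet slides, held 1 day at 4°C in dark, lysed 2 h at 4°C. Alkaline unwinding (1 mM EDTA, 300 mM NaOH, pH >13) 45 min at 4°C; electrophoresis in 1 mM EDTA/200 mM NaOH at 25 V, 30 min. Washed in Tris-HCl pH 7.5, PI-stained, imaged by fluorescence microscopy.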

[15] = tested on: MGC-803; test: Induction of cell cycle arrest in human MGC-803 cells assessed as accumulation of cells at S phase at 25 uM incubated for 24 hrs by PI staining based flow cytometry (Rvb=28.00%); type: functional
[16] = tested on: MGC-803; test: Induction of cell cycle arrest in human MGC-803 cells assessed as accumulation of cells at G0/G1 phase at 50 uM incubated for 24 hrs by PI staining based flow cytometry (Rvb=59.09%); type: functional
[17] = tested on: MGC-803; test: Induction of cell cycle arrest in human MGC-803 cells assessed as accumulation of cells at G2/M phase at 50 uM incubated for 24 hrs by PI staining based flow cytometry (Rvb=12.91%); type: functional
[18] = tested on: MGC-803; test: Induction of ferroptosis in human MGC-803 cells assessed as appearance of smaller mitochondria at 5 uM incubated for 24 hrs by TEM analysis; type: functional, cell-based; summary of the method: as §2
[19] = tested on: MGC-803; test: Induction of cell cycle arrest in human MGC-803 cells assessed as accumulation of cells at S phase at 50 uM incubated for 24 hrs by PI staining based flow cytometry (Rvb=28.00%); type: functional
[20] = tested on: U-251; test: Antiproliferative activity against human U-251 cells incubated for 48 hrs by MTT assay; type: functional, cell-based; conditions: U-251, 48 h
Summary of the method: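 Monolayer cells in DMEM with 10% FBS, penicillin and streptomycin, 37°C, 5% CO2. Exponentially growing cells were seeded in 96-well plates and exposed to compound for 48 h. MTT was then added for 4 h at 37°C. Medium was removed, formazan dissolved in DMSO, and OD read at 490 nm. Each plate had five replicate wells, and assays were repeated three times per line.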

[21] = tested on: MGC-803; test: Induction of cell cycle arrest in human MGC-803 cells assessed as accumulation of cells at G2/M phase at 100 uM incubated for 24 hrs by PI staining based flow cytometry (Rvb=12.91%); type: functional

Structure (SMILES): CN(C)CCN1C(=O)c2cccc3c(N4CCN(C(=O)CCOCCOCCOCCOCCNC(=O)CCCCC5SCC6NC(=O)NC65)CC4)ccc(c23)C1=O (stereo unspecified)
- Activity [1]: Active
- Activity [2]: Active
- Activity [3]: 53.99%
- Activity [4]: Active
- Activity [5]: 23.3%
- Activity [6]: Active
- Activity [7]: Active
- half-life at 2 µM [8]: 36.6 min
- inhibition in vivo at 12 mg/kg [9]: 29.6%
- IC50 [10]: > 50 µM
- Activity [11]: Active
- Activity [12]: 41.72%
- Activity [13]: Active
- Activity [14]: Active
- Activity [15]: 22.7%
- Activity [16]: 33.17%
- Activity [17]: 26.25%
- Activity [18]: Active
- Activity [19]: 40.58%
- IC50 [20]: > 50 µM
- Activity [21]: 18.57%

Reference: ChEMBL document CHEMBL5532699, “Design, docking optimization, and evaluation of biotin-PEG4-1,8-naphthalimide as a potent and safe antitumor agent with dual targeting of ferroptosis and DNA” (RSC Med Chem, 2024)
